Test results as given in ChEMBL document CHEMBL1123002, “Resolution of 5,6-dihydroxy-2-(N,N-di-n-propylamino)tetralin in relation to the structural and stereochemical requirements for centrally acting dopamine agonists” (J Med Chem, 1985).

How the values were obtained:
Dopamine receptor [1] = assay: Inhibitory activity against [3H]NPA binding (0.45) to dopamine receptor in striata of female wistar rats; type: protein assay
Summary of the method: (§1)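 Rat striatal membranes prepared in 15 mM Tris-HCl with 1 mM EDTA and 0.01% ascorbate, pH 7.5, washed by repeated 35000g spins. Incubated in triplicate for 30 min at 25 °C with 0.46 nM [³H]NPA and competitor over 10⁻¹¹–10⁻⁵ M. Nonspecific binding defined with 10⁻⁶ M (+)-butaclamol. Bound label collected on GF/B filters and counted by scintillation. IC50 from log-probit analysis of at least three determinations.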

Rattus norvegicus [2] = assay: In vivo dopaminergic activity was assessed by scoring stereotyped behavior in rats at dose 0.5 umol/kg; type: functional
Summary of the method: (§2)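 Rats dosed ip with drug in saline containing 0.1% sodium bisulfite. Stereotyped behaviour scored over 30 min after injection by a published rating method.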

Rattus norvegicus [3] = assay: In vivo dopaminergic activity was assessed by measuring the decrease of DA […] levels in rat brain at dose 0.5 umol/kg; type: functional; parameters: scale not given: the % may be the effect or the level left
Summary of the method: (§3)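 Female Wistar-derived rats (160–220 g) given drug ip in saline with 0.1% sodium bisulfite. Killed by decapitation 40 min later. Striata dissected, frozen on dry ice, stored at -80 °C, then homogenized in 0.1 M perchloric acid and centrifuged. DA, HVA and DOPAC in the supernatant measured by Sephadex G10 cleanup and reverse-phase HPLC with amperometric detection, compared against controls.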

Rattus norvegicus [4] = assay: In vivo dopaminergic activity was assessed by measuring the decrease of DA metabolite (DOPAC) levels in rat brain at dose 0.25 umol/kg; type: functional; parameters: scale not given: the % may be the effect or the level left; summary of the method: as §3
Rattus norvegicus [5] = assay: In vivo dopaminergic activity was assessed by scoring stereotyped behavior in rats at dose 0.25 umol/kg; type: functional; summary of the method: as §2
Rattus norvegicus [6] = assay: In vivo dopaminergic activity was assessed by measuring the decrease of DA metabolite (HVA) levels in rat brain at dose 0.25 umol/kg; type: functional; parameters: scale not given: the % may be the effect or the level left; summary of the method: as §3
Rattus norvegicus [7] = assay: In vivo dopaminergic activity was assessed by measuring the decrease of DA […] levels in rat brain at dose 0.25 umol/kg; type: functional; parameters: scale not given: the % may be the effect or the level left; summary of the method: as §3
Rattus norvegicus [8] = assay: In vivo dopaminergic activity was assessed by measuring the decrease of DA metabolite (DOPAC) levels in rat brain at dose 0.5 umol/kg; type: functional; parameters: scale not given: the % may be the effect or the level left; summary of the method: as §3
Rattus norvegicus [9] = assay: In vivo dopaminergic activity was assessed by measuring the decrease of DA metabolite (HVA) levels in rat brain at dose 0.5 umol/kg; type: functional; parameters: scale not given: the % may be the effect or the level left; summary of the method: as §3
Rattus norvegicus [10] = assay: In vivo dopaminergic activity was assessed by measuring the decrease of DA […] levels in rat brain at dose 10 umol/kg; type: functional; parameters: scale not given: the % may be the effect or the level left; summary of the method: as §3
Rattus norvegicus [11] = assay: In vivo dopaminergic activity was assessed by measuring the decrease of DA metabolite (HVA) levels in rat brain at dose 5 umol/kg; type: functional; parameters: scale not given: the % may be the effect or the level left; summary of the method: as §3
Rattus norvegicus [12] = assay: In vivo dopaminergic activity was assessed by scoring stereotyped behavior in rats at dose 5 umol/kg; type: functional; summary of the method: as §2
Rattus norvegicus [13] = assay: In vivo dopaminergic activity was assessed by scoring stereotyped behavior in rats at dose 10 umol/kg; type: functional; summary of the method: as §2
Rattus norvegicus [14] = assay: In vivo dopaminergic activity was assessed by measuring the decrease of DA […] levels in rat brain at dose 5 umol/kg; type: functional; parameters: scale not given: the % may be the effect or the level left; summary of the method: as §3
Rattus norvegicus [15] = assay: In vivo dopaminergic activity was assessed by measuring the decrease of DA metabolite (DOPAC) levels in rat brain at dose 5 umol/kg; type: functional; parameters: scale not given: the % may be the effect or the level left; summary of the method: as §3
Rattus norvegicus [16] = assay: In vivo dopaminergic activity was assessed by measuring the decrease of DA metabolite (HVA) levels in rat brain at dose 10 umol/kg; type: functional; parameters: scale not given: the % may be the effect or the level left; summary of the method: as §3
Rattus norvegicus [17] = assay: In vivo dopaminergic activity was assessed by measuring the decrease of DA metabolite (DOPAC) levels in rat brain at dose 10 umol/kg; type: functional; parameters: scale not given: the % may be the effect or the level left; summary of the method: as §3
Dopamine receptor [18] = assay: Inhibitory activity against [3H]NPA binding (0.45) to dopamine receptors in striata of female wistar rats; type: protein assay; summary of the method: as §1

SMILES | IC50 (Dopamine receptor [1]) [nM] | Stereotypy score (Rattus norvegicus [2]) | Control (Rattus norvegicus [3]) [%] | Control (Rattus norvegicus [4]) [%] | Stereotypy score (Rattus norvegicus [5]) | Control (Rattus norvegicus [6]) [%] | Control (Rattus norvegicus [7]) [%] | Control (Rattus norvegicus [8]) [%] | Control (Rattus norvegicus [9]) [%] | Control (Rattus norvegicus [10]) [%] | Control (Rattus norvegicus [11]) [%] | Stereotypy score (Rattus norvegicus [12]) | Stereotypy score (Rattus norvegicus [13]) | Control (Rattus norvegicus [14]) [%] | Control (Rattus norvegicus [15]) [%] | Control (Rattus norvegicus [16]) [%] | Control (Rattus norvegicus [17]) [%] | IC50 (Dopamine receptor [18]) [nM]
CCCN(CCC)C1CCc2c(ccc(O)c2O)C1 (single isomer, unassigned; (-)) | 2.5 | 4 | 114.2 | <53.7 | 4 | <42.5 | 98.4 | <58 | <42.6 |  |  |  |  |  |  |  |  | 
CCCN(CCC)C1CCc2c(ccc(O)c2O)C1 (single isomer, unassigned; (+)) | 400 | 0 | 109.4 |  |  |  |  | 93.3 | 86.5 | <125.8 | <48.6 | 3 | 3 | 115 | 68.9 | <41.2 | <60.1 | 
CCCN(CCC)C1CCc2c(ccc(O)c2O)C1 (racemic) |  |  | 114.9 | 61 |  | 36.2 | 103 | 58.5 | 47.6 |  |  |  |  |  |  |  |  | 4
